ChEMBL document CHEMBL1255190, “The selected flavonol glycoside derived from Sophorae Flos improves glucose uptake and inhibits adipocyte differentiation via activation AMPK in 3T3-L1 cells” (Bioorg Med Chem Lett, 2010)
The source made the active and inactive calls. No cut-off for these calls is given here.

Tests used:
Assay type in all cases: cell-based
[1] = biological target: 5'-AMP-activated protein kinase catalytic subunit alpha-2 (Mus musculus) (UniProt Q8BRK8); experiment: Inhibition of AMPK-mediated adipocyte differentiation in mouse 3T3L1 cells; details: 3T3-L1
Sequence of 5'-AMP-activated protein kinase catalytic subunit alpha-2 (Mus musculus) (Q8BRK8 whole entry): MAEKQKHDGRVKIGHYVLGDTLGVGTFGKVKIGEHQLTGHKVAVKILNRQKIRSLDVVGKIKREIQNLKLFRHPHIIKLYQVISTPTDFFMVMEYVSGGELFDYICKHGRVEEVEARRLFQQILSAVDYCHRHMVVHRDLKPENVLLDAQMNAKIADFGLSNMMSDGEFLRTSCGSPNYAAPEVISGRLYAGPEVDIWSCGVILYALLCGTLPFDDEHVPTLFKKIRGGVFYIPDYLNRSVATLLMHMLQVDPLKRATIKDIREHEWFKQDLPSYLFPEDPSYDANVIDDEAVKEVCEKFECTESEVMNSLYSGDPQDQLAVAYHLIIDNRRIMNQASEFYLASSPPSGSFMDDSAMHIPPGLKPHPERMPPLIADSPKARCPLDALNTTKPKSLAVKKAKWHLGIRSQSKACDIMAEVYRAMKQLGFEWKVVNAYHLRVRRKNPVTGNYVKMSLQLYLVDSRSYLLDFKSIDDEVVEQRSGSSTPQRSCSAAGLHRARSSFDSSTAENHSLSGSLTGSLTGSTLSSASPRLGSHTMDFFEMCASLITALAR
How it was run: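 Compound (0, 5, 10 or 20 uM) co-applied with MDI differentiation medium on day 0 for 48 h. Differentiation ended at day 6 and lipid droplets were stained with Oil red O. Triplicate runs, means ± S.D.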

3T3-L1 = experiment: Cytotoxicity against mouse 3T3L1 cells at 20 uM after 24 hrs; details: 3t3-l1, 24 h
How it was run: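 3T3-L1 cells exposed to compounds at 5-100 uM for 24 h. Viability was assessed under Mosmann's conditions.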

[2] = biological target: 5'-AMP-activated protein kinase catalytic subunit alpha-2 (Mus musculus) (UniProt Q8BRK8); experiment: Induction of AMPK phosphorylation in mouse 3T3L1 cells at 10 uM by Western blotting; details: 3T3-L1
How it was run: (§1)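 Mouse 3T3-L1 cells exposed to test compound at 10 uM. Phosphorylated AMPK and its downstream target ACC were detected by western blot. Experiments were run in triplicate, with data given as means ± S.D. Groups were compared by one-way ANOVA with the Newman-Keuls test, significance p < 0.05.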

[3] = biological target: 5'-AMP-activated protein kinase catalytic subunit alpha-2 (Mus musculus) (UniProt Q8BRK8); experiment: Induction of AMPK-mediated ACC phosphorylation in mouse 3T3L1 cells at 10 uM by Western blotting; details: 3T3-L1; how it was run: as §1
[4] = biological target: 5'-AMP-activated protein kinase catalytic subunit alpha-2 (Mus musculus) (UniProt Q8BRK8); experiment: Inhibition of AMPK in mouse 3T3L1 cells assessed as inhibition of C/EBPalpha gene expression by RT-PCR; details: 3T3-L1
How it was run: (§2)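 MDI-induced differentiating 3T3-L1 cells were given 0, 5, 10 or 20 uM. Per the legend, cells were treated for 6 h. RNA was extracted with Trizol and RT-PCR run with specific primers for the adipogenic markers. Triplicate runs; one-way ANOVA with Newman-Keuls test.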

[5] = biological target: 5'-AMP-activated protein kinase catalytic subunit alpha-2 (Mus musculus) (UniProt Q8BRK8); experiment: Inhibition of AMPK in mouse 3T3L1 cells assessed as inhibition of PPARgamma gene expression by RT-PCR; details: 3T3-L1; how it was run: as §2
[6] = biological target: 5'-AMP-activated protein kinase catalytic subunit alpha-2 (Mus musculus) (UniProt Q8BRK8); experiment: Inhibition of AMPK in mouse 3T3L1 cells assessed as inhibition of FAS gene expression by RT-PCR; details: 3T3-L1; how it was run: as §2
[7] = biological target: 5'-AMP-activated protein kinase catalytic subunit alpha-2 (Mus musculus) (UniProt Q8BRK8); experiment: Inhibition of AMPK-mediated glucose uptake in mouse 3T3L1 cells; details: 3T3-L1
How it was run: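 Differentiated 3T3-L1 adipocytes incubated 1 h with 5, 10 or 20 uM, with 200 nM insulin as reference. 2-Deoxy-D-[3H]-glucose uptake was then measured. For AMPK dependence, 10 uM was tested with or without compound C (10 uM). Triplicate runs, means ± S.D., p<0.05.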

[8] = biological target: 5'-AMP-activated protein kinase catalytic subunit alpha-2 (Mus musculus) (UniProt Q8BRK8); experiment: Inhibition of AMPK in mouse 3T3L1 cells assessed as inhibition of C/EBPalpha level by Western blotting; details: 3T3-L1
How it was run: (§3)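 Western blot of lysates from 3T3-L1 cells undergoing MDI-induced differentiation. Cells received 0, 5, 10 or 20 uM from day 0. Probed for FAS, SREBP-1c, C/EBPa and PPARgamma. Triplicate runs; one-way ANOVA with Newman-Keuls test.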

[9] = biological target: 5'-AMP-activated protein kinase catalytic subunit alpha-2 (Mus musculus) (UniProt Q8BRK8); experiment: Inhibition of AMPK in mouse 3T3L1 cells assessed as inhibition of PPARgamma level by Western blotting; details: 3T3-L1; how it was run: as §3
[10] = biological target: 5'-AMP-activated protein kinase catalytic subunit alpha-2 (Mus musculus) (UniProt Q8BRK8); experiment: Inhibition of AMPK in mouse 3T3L1 cells assessed as inhibition of FAS level by Western blotting; details: 3T3-L1; how it was run: as §3
[11] = biological target: 5'-AMP-activated protein kinase catalytic subunit alpha-2 (Mus musculus) (UniProt Q8BRK8); experiment: Inhibition of AMPK in mouse 3T3L1 cells assessed as inhibition of SREBP1c level by Western blotting; details: 3T3-L1; how it was run: as §3

Row | SMILES | Activity [1] | Activity (3T3-L1) | other results
1 | COc1cc(-c2oc3cc(O)cc(O)c3c(=O)c2O[C@@H]2O[C@H](CO[C@@H]3O[C@@H](C)[C@H](O)[C@@H](O)[C@H]3O)[C@@H](O)[C@H](O)[C@H]2O)ccc1O [NARCISSIN] | Active | Non-toxic | –
2 | O=c1c(O)c(-c2ccc(O)c(O)c2)oc2cc(O)cc(O[C@@H]3O[C@H](CO)[C@@H](O)[C@H](O)[C@H]3O)c12 | Active | Non-toxic | –
3 | C[C@@H]1O[C@@H](OC[C@H]2O[C@@H](Oc3c(-c4ccc(O)c(O)c4)oc4cc(O)cc(O)c4c3=O)[C@H](O)[C@@H](O)[C@@H]2O)[C@H](O)[C@H](O)[C@H]1O [RUTIN] | Active | Non-toxic | –
4 | O=c1c(O)c(-c2ccc(O)c(O)c2)oc2cc(O)cc(O)c12 [QUERCETIN] | Active | Non-toxic | Activity [2]: Active; Activity [3]: Active
5 | C[C@@H]1O[C@@H](OC[C@H]2O[C@@H](Oc3c(-c4ccc(O)c(O)c4)oc4cc(O)cc(O)c4c3=O)[C@H](O)[C@@H](O)[C@@H]2O)[C@H](O)[C@H](O[C@@H]2O[C@H](CO)[C@@H](O)[C@H](O)[C@H]2O)[C@H]1O | Active | Non-toxic | Activity [2]: Active; Activity [3]: Active; Activity [4]: Active; Activity [5]: Active; Activity [6]: Active; Activity [7]: Active; Activity [8]: Dose-dependent effect; Activity [9]: Dose-dependent effect; Activity [10]: Dose-dependent effect; Activity [11]: Dose-dependent effect
6 | O=c1c(O)c(-c2ccc(O)cc2)oc2cc(O)cc(O)c12 [KAEMPFEROL] | Active | Non-toxic | –
7 | O=c1c(O[C@@H]2O[C@H](CO)[C@@H](O)[C@H](O)[C@H]2O)c(-c2ccc(O)cc2)oc2cc(O)cc(O)c12 [ASTRAGALIN] | Active | Non-toxic | –
8 | O=c1c(O[C@@H]2O[C@H](CO)[C@@H](O)[C@H](O)[C@H]2O)c(-c2ccc(O)c(O)c2)oc2cc(O)cc(O)c12 [ISOQUERCETIN] | Active | Non-toxic | –
9 | C[C@@H]1O[C@@H](OC[C@H]2O[C@@H](Oc3c(-c4ccc(O)c(O)c4)oc4cc(O)cc(O)c4c3=O)[C@H](O)[C@@H](O)[C@@H]2O)[C@H](O)[C@H](O[C@@H]2OC[C@@H](O)[C@H](O)[C@H]2O)[C@H]1O | Active | Non-toxic | –
